# Experimental data: ChEMBL document CHEMBL3425488, “Novel histone deacetylase inhibitors induce growth arrest, apoptosis, and differentiation in sarcoma cancer stem cells” (J Med Chem, 2015)
# Calls of active or inactive are those of the source. No cut-off for these calls is given here.
# Key:
# [1] = test system: MG-63; assay: Induction of human MG63 cell differentiation assessed as increase in bone nodule formation after 14 days by Alizarin Red S staining-based spectrophotometric analysis; assay type: functional
# In short: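 Cells from dissociated MG-63 sarcospheres were grown in α-MEM with 10% FBS until 70% confluent. They were then switched to mineralization medium (10 mM β-glycerophosphate, 10−8 M dexamethasone, […] ascorbic acid 2-phosphate) and exposed continuously to 0.025–0.5 μM compound for 14 days. After fixation, Alizarin Red S staining (pH 4.2) was eluted with 10% cetylpyridinium chloride and read at 570 nm. Values are OD relative to medium-alone control, in triplicate.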
# [2] = target: T1, Protein deacetylase HDAC6 (Homo sapiens, UniProt Q9UBN7); assay: Inhibition of recombinant HDAC6 (unknown origin) by homogeneous fluorescence release assay
# T1 sequence (Q9UBN7 whole entry): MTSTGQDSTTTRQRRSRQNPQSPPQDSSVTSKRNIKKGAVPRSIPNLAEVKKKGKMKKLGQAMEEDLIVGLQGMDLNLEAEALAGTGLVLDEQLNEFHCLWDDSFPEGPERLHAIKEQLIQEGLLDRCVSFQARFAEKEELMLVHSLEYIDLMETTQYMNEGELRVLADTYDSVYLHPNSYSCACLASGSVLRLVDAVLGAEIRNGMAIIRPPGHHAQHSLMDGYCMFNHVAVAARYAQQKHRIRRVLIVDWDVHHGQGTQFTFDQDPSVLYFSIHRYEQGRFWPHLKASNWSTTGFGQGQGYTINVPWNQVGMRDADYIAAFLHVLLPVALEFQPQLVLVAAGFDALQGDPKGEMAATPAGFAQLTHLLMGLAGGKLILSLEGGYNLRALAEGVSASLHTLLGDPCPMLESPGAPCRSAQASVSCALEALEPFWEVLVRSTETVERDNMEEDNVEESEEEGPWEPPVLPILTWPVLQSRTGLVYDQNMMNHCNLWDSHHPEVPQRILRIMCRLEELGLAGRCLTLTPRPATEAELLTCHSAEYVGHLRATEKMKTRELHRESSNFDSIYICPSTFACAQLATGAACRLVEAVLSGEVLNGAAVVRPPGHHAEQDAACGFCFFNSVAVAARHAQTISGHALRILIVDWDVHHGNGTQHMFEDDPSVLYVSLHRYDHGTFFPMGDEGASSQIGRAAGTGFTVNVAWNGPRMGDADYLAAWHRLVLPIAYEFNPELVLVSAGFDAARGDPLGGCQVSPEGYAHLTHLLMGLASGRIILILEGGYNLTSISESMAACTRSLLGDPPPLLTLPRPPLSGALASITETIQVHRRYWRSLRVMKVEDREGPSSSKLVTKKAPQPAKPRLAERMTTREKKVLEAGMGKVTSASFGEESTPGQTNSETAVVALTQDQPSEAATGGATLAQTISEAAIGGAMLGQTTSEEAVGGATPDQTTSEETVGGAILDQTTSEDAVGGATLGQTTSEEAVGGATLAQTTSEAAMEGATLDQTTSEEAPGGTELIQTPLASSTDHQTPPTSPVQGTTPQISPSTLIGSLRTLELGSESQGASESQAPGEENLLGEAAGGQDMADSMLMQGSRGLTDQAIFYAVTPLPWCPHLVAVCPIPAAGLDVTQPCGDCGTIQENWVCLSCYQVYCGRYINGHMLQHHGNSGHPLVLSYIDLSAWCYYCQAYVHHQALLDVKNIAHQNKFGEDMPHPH
# [3] = target: T2, Histone deacetylase 8 (Homo sapiens, UniProt Q9BY41); assay: Inhibition of recombinant HDAC8 (unknown origin) by homogeneous fluorescence release assay
# T2 sequence (Q9BY41 whole entry): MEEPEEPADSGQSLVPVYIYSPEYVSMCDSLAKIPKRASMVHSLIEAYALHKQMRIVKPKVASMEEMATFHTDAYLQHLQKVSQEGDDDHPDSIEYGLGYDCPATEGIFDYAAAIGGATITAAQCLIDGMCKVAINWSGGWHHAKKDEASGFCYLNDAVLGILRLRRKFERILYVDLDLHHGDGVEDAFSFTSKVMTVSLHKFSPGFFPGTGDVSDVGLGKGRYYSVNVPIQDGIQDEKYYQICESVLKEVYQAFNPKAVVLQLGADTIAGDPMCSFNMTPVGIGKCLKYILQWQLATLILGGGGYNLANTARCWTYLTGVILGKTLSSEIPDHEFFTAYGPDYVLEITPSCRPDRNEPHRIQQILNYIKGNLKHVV
# [4] = target: Histone deacetylase 1 (Homo sapiens, UniProt Q13547); assay: Inhibition of recombinant HDAC1 (unknown origin) by homogeneous fluorescence release assay
# Chain of Histone deacetylase 1 (Q13547 whole entry): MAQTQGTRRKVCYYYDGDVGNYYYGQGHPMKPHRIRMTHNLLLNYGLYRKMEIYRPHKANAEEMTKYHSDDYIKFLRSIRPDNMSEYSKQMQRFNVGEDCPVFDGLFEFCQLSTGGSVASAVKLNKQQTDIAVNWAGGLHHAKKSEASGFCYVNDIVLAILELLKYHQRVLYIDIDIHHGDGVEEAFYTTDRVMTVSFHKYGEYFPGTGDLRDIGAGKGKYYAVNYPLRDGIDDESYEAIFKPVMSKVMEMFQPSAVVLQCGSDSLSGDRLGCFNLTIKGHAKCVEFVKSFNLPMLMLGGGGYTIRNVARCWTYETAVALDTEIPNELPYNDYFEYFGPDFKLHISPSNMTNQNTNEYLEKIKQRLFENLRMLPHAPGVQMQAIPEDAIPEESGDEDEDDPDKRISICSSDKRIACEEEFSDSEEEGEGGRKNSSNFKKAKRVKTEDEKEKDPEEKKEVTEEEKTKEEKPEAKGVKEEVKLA
# [5] = test system: MG-63; assay: Induction of human MG63 cell differentiation assessed as increase in bone nodule formation at 0.025 to 0.5 uM after 14 days by Alizarin Red S staining-based spectrophotometric analysis relative to control; assay type: functional
# In short: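 MG-63 sarcosphere-derived cells in mineralization medium (10 mM β-glycerophosphate, 10−8 M dexamethasone, ascorbic acid 2-phosphate) with continuous 0.025–0.5 μM exposure for 14 days. Fixed in 3.7% paraformaldehyde, then stained with 2% Alizarin Red S, pH 4.2, for 1 h. Dye eluted with 10% cetylpyridinium chloride and read at 570 nm. OD expressed relative to mineralization-medium control; triplicate.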
# [6] = target: Histone deacetylase 2 (Homo sapiens, UniProt Q92769); assay: Inhibition of recombinant HDAC2 (unknown origin) by homogeneous fluorescence release assay
# Chain of Histone deacetylase 2 (Q92769 whole entry): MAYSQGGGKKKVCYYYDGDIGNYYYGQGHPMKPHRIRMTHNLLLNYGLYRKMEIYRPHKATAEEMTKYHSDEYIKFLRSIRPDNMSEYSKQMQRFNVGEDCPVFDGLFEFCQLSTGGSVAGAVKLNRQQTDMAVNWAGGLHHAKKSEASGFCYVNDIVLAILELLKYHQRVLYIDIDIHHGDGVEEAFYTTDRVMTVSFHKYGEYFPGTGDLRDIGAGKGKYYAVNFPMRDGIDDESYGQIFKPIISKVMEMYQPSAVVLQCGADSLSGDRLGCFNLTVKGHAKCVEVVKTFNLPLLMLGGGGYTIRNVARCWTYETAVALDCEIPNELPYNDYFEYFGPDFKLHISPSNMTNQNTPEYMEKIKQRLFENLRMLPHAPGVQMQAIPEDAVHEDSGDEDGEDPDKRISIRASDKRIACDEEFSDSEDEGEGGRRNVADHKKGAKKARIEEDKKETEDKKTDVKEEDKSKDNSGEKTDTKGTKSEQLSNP
# [7] = target: T3, Polyamine deacetylase HDAC10 (Homo sapiens, UniProt Q969S8); assay: Inhibition of recombinant HDAC10 (unknown origin) by homogeneous fluorescence release assay
# T3 sequence (Q969S8 whole entry): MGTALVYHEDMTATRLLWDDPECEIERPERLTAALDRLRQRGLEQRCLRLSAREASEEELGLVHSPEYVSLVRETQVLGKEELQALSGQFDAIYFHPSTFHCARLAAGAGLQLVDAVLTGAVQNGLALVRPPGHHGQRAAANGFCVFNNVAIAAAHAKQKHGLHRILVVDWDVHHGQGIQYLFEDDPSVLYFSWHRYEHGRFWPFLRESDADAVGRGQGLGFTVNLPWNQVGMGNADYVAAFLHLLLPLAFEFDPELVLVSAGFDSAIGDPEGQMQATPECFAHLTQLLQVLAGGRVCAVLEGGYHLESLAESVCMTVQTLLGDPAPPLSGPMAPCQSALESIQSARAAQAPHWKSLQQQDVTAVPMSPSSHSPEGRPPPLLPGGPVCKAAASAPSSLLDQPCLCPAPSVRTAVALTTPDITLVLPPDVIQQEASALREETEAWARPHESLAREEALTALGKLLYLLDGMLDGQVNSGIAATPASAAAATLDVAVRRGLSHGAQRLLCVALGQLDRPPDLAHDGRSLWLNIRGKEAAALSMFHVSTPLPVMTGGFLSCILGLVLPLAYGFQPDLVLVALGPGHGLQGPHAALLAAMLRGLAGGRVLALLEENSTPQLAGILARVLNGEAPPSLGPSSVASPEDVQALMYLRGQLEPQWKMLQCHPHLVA
SMILES,Activity [1],IC50 [2] [nM],IC50 [3] [nM],IC50 [4] [nM],Activity [5],IC50 [6] [nM],IC50 [7] [nM]
O=C(CCCCSc1nc(-c2ccc(-c3ccccc3)cc2)cc(=O)[nH]1)NO,Dose-dependent effect,–,–,–,–,–,–
O=C(/C=C/c1ccc(NC(=O)C(Cc2ccccc2)c2ccccc2)cn1)NO (configuration not stated),–,10,610,1420,inactive,1770,1800
